# Measurements from ChEMBL document CHEMBL1240482, “Synthesis and antiproliferative evaluation of certain indeno[1,2-c]quinoline derivatives. Part 2” (J Med Chem, 2010).
# Activity calls are given as the source filed them. The rule behind the calls is not given here.
# How the values were obtained:
# Mus musculus [1] = assay: Toxicity to BALB/c mouse assessed as survival rate at 10 mg/kg, iv; format: organism-based; design: dose 10 mg/kg, route intravenous; conditions: in vivo
# Summary of the method: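 Balb/C athymic nude mice (6-8 weeks, ~20 g) bearing subcutaneous BT483 breast xenografts (0.5 × 10^6 cells). Treatment began at ~500 mm3 tumour volume: cosolvent formulation diluted in 5% dextrose, iv at 10 or 20 mg/kg once daily for 14 days; controls received vehicle. 3 animals per group. Survival was assessed by Kaplan-Meier analysis at study end, p < 0.05.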
# Mus musculus [2] = assay: Toxicity to BALB/c mouse assessed as change in glutamic oxalacetic transaminase at 20 mg/kg, iv; format: organism-based; design: dose 20 mg/kg, route intravenous; conditions: in vivo
# Summary of the method: (§1)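 BALB/c mice, 3 per group, randomized by body weight (stratified). Dosed iv via tail vein at 10, 20 or 40 mg/kg in PEG 400/ethanol/water (20/20/60), once every 3 days for 2 weeks; solvent controls. Weighed throughout. After a 24 h fast, heart blood was drawn under ether; GOT, GPT, BUN and creatinine were measured on an analyzer. Liver and kidney taken for H&E.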
# Detroit 551 [3] = assay: Selectivity index, ratio of IC50 for human Detroit 551 cells to IC50 for human PC3 cells; format: functional
# SAS = assay: Cytotoxicity against human SAS cells after 48 hrs by MTT assay; format: functional
# Summary of the method: (§2)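 Cells grown in DMEM with 10% FBS at 37 °C and 5% CO2, seeded at 5 × 10^3 per well and allowed 24 h before drug. Serial dilutions from DMSO stocks applied for 48 h. MTT (2 mg/mL in PBS) added for 2 h, formazan dissolved in DMSO, absorbance read at 570 nm. GI50 interpolated by linear regression from at least three points in the 20-80% range; three independent experiments.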
# [4] = Tmax in CD1 mouse at 20 mg/ kg, po; format: ADME, organism-based; design: dose 20 mg/ kg, route oral; conditions: in vivo
# Summary of the method: (§3)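 Male CD-1 (Crl.) mice, 22-24 g, fasted 4 h before dosing; single oral gavage of 20 mg/kg as a suspension in 0.5% methylcellulose/water, 10 mL/kg. Cardiac-puncture plasma (K-EDTA) taken predose to 27 h, three mice per time point; LC-MS/MS quantification.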
# Nucleic Acid = assay: Binding affinity to pBR322; format: nucleic-acid assay; conditions: Escherichia coli
# [5] = Cytotoxicity against human Detroit 551 cells after 48 hrs by MTT assay; format: cell-based; summary of the method: as §2
# BT-483 = assay: Antitumor activity against human BT-483 cells xenografted in BALB/c athymic mouse assessed as reduction in tumor size at 10 to 20 mg/kg, iv; format: functional, organism-based
# Summary of the method: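 Balb/C athymic nude mice, 6-8 weeks, about 20 g, given subcutaneous BT483 breast cancer cells. Once tumours averaged about 500 mm3, dosed iv at 10 or 20 mg/kg once daily for 14 days, in a cosolvent formulation diluted in 5% dextrose; vehicle controls; three animals per group. Caliper volume taken as width × length × height.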
# [6] = Cmax in CD1 mouse at 20 mg/ kg, po; format: ADME, organism-based; design: dose 20 mg/ kg, route oral; conditions: in vivo; summary of the method: as §3
# Mus musculus [7] = assay: Toxicity to BALB/c mouse assessed as change in body weight at 20 mg/kg, iv; format: organism-based; design: dose 20 mg/kg, route intravenous; conditions: in vivo; summary of the method: as §1
# [8] = AUC (0 to infinity) in CD1 mouse at 2 mg/ kg, iv; format: ADME, organism-based; design: time infinity, dose 2 mg/ kg, route intravenous; conditions: plasma
# Summary of the method: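 Fasted male CD-1 (Crl.) mice, 22-24 g; single tail-vein bolus of 2.0 mg/kg in PEG400/ethanol/water (30/5/65), 10 mL/kg. Cardiac-puncture blood into K-EDTA at 0-27 h, three mice per time point; plasma analysed by LC-MS/MS after acetonitrile precipitation. Parameters calculated from mean plasma concentrations.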
# [9] = Cell cycle arrest in human BT-483 cells assessed as accumulation at sub-G1 phase at 1 uM after 24 hrs by flow cytometry; format: functional, cell-based
# Summary of the method: (§4)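 BT483 cells exposed to 0, 1, 3 or 10 μM for 24 h, then stained with propidium iodide and analysed for DNA content by flow cytometry. The subdiploid (sub-G1) peak, expressed as a percentage of the whole population, is scored as apoptotic.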
# [10] = AUC (0 to infinity) in CD1 mouse at 20 mg/ kg, po; format: ADME, organism-based; design: time infinity, dose 20 mg/ kg, route oral; conditions: plasma; summary of the method: as §3
# Detroit 551 [11] = assay: Selectivity index, ratio of IC50 for human Detroit 551 cells to IC50 for human BT-483 cells; format: functional
# [12] = Cell cycle arrest in human BT-483 cells assessed as accumulation at sub-G1 phase at 10 uM after 24 hrs by flow cytometry; format: functional, cell-based; summary of the method: as §4
compound,measurement,setting,value
COc1ccc2c(c1)/C(=N\OCCN1CCCC1)c1c-2c(O)nc2ccccc12,Activity,Mus musculus [1],Non-toxic
same,Activity,Mus musculus [2],Non-toxic
same,RatioGI50,Detroit 551 [3],6.8
same,GI50,SAS,0.84 µM
same,Tmax,[4],1 h
same,Activity,Nucleic Acid,Active
same,GI50 at 48 h,[5],12.4 µM
same,Activity,BT-483,Active
same,Cmax,[6],63 ng/mL
same,Activity,Mus musculus [7],Non-toxic
same,AUC(0-inf),[8],172 ng·h/mL
same,Activity,[9],43%
same,AUC(0-inf),[10],187 ng·h/mL
same,RatioGI50,Detroit 551 [11],15.75
same,Activity,[12],88%
